iPSC survival up = enhancers of human iPSC single-cell survival; hiPSC single-cell survival, ATPlite luminescence; 100% = ROCK inhibitor wells, 0% = DMSO; survival enhancement, % at 20 µM; AID 602274; actives 0.044% (n = 360,000); in the data active = survival enhancement above about 18%;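 note: cells exposed to compounds for 16 hours before the ATP read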
SENP1 inh = blocks the human SENP1 SUMO protease catalytic domain; recombinant SENP1 catalytic domain, CyPet-SUMO1-YPet FRET cleavage; inhibition, % at 10 µM; actives 0.21% (n = 360,000); AID 624204;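 active = inhibition at least 30% at 10 µM, raw YFP signal under a set limit, fluorescence ratio 0.5 to 1.5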
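Assay system: hSENP1 catalytic domain, recombinant. Amount: SENP1 enzyme, 20 pM final. Schedule: 50 min reaction, RT, dark. Technique: FRET, CFP and YFP emission. Control set: no-enzyme wells low, DMSO-plus-enzyme wells high control.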
Arrestin-AP2 inh = human beta-arrestin and AP2 interaction inhibition; inhibition, % at 10 µM; actives 0.31% (n = 340,000); FITC-arrestin peptide / GST-AP2 beads, flow cytometry; AP2 beta2 appendage carries R879A mutation;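 active = inhibition above a set limit, near 3 SD of compounds lacking own fluorescence, cut at about 54% in these data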
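Assay system: GST-AP2 R879A bound to glutathione beads, E. coli-expressed; Medium: PBS with 0.05% Tween 20 and 0.1% BSA; Also added: fluorescein-tagged arrestin peptide at 50 nM final; Timing: 12 min plus 1 h, RT; Measured by: flow cytometry, FL1 (488/535 nm); Evaluation: percent drop in bead-associated FITC signal.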
Cardio protect = protects H9c2 cardiomyocytes from peroxide injury | H2O2 injury protection, ATPLite, 2 h | protection from H2O2 cell death, % at 20 µM | actives 0.63% (n = 360,000);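 active = compounds giving at least 50% protection of heart cells from peroxide-induced death in the single-dose screen, raw or plate-pattern-corrected value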
NR3A LBD binder = modulators (binders) of human NR3A ligand-binding domain; NR3A LBD differential scanning fluorimetry, Tm shift; 0% = protein alone, 100% = glycine-bound protein; Tm shift relative to glycine control, % at 25 µM; actives 2.5% (n = 340,000); AID 1259313;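 active = melting temperature shift of at least 10% of the positive control shift, at one fixed dose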
FAS TE block = inhibitors of human fatty acid synthase thioesterase domain; P49327; inhibition, % at 15 µM; recombinant FAS-TE, OMFH fluorogenic substrate, fluorescence endpoint; actives 0.67% (n = 360,000);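 active = compounds whose normalised, plate-corrected inhibition of enzyme fluorescence in the single-dose primary screen is 50% or more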
Target sequence (P49327 whole entry, looked up, the tested form may be a part): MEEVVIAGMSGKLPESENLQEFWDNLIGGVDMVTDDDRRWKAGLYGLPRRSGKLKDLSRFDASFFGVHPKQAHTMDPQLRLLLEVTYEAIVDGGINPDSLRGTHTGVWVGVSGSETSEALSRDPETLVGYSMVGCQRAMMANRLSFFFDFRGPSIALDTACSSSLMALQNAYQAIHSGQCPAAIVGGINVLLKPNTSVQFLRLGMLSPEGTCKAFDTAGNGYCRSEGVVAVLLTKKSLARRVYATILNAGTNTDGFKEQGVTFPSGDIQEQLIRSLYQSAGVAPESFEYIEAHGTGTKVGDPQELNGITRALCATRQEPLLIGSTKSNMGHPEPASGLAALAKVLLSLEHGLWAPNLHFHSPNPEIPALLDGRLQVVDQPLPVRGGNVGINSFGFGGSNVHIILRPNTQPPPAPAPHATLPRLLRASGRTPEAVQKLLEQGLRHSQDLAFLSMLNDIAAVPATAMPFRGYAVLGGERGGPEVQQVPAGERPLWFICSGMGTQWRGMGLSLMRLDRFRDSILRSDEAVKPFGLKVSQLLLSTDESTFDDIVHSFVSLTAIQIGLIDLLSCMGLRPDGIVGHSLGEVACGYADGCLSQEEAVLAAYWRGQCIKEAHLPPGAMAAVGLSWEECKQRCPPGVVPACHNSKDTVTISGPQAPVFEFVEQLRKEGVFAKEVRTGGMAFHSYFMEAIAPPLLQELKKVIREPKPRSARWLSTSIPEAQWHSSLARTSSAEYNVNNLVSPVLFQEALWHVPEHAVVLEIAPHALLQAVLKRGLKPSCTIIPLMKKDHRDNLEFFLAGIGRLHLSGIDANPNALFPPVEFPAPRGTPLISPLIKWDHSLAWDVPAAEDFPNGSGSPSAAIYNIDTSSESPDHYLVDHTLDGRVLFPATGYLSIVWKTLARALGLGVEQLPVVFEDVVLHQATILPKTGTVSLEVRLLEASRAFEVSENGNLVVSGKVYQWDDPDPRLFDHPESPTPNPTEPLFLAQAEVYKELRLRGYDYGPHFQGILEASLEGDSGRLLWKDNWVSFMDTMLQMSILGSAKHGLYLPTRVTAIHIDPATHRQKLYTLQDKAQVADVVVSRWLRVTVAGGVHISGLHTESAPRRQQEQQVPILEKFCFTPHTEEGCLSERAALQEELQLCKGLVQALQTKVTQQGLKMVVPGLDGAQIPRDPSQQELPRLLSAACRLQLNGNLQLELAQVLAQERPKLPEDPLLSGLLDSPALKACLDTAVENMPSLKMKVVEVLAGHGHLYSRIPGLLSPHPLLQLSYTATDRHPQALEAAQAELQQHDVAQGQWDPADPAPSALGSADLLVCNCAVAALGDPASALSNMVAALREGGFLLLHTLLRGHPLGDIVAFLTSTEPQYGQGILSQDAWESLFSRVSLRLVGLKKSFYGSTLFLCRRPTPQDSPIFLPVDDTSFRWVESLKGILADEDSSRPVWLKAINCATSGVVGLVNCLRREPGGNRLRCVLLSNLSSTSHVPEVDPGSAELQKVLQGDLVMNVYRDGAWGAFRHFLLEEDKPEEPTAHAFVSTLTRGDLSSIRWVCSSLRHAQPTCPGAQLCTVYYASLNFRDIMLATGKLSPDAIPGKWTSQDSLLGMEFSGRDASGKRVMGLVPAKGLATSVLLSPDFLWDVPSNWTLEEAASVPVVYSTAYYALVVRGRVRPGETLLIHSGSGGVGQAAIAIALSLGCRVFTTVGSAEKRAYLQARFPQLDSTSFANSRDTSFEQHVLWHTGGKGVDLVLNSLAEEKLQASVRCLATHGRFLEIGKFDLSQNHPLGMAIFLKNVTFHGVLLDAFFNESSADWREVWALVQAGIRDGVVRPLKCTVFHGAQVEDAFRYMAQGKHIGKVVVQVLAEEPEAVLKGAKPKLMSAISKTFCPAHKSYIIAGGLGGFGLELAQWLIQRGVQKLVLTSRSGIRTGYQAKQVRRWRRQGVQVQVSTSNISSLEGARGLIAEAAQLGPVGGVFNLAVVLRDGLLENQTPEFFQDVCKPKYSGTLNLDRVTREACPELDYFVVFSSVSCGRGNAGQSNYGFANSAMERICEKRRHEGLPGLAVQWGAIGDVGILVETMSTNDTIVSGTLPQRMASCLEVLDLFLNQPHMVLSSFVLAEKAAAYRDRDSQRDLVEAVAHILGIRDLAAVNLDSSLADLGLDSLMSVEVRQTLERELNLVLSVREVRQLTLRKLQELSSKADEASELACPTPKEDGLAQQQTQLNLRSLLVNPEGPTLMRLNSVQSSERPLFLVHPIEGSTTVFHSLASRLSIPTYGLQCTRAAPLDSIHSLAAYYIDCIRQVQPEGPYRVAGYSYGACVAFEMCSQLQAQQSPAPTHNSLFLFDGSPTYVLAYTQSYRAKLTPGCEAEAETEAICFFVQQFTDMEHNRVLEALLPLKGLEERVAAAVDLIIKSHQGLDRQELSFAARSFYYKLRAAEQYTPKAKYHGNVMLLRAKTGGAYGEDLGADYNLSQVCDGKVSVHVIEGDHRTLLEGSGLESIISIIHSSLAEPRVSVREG
FAS-TE conf = FAS thioesterase (human) inhibition, confirmation. inhibition, % at 15 µM. actives 45% (n = 2,300). AID 624325. shares compounds with FAS TE block. recombinant FAS-TE, OMFH fluorogenic substrate, fluorescence;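 active = compounds inhibiting the enzyme by at least 50% at 15 µM in any one of the replicates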
Hits are given with their value; 0 = inactive; - = not tested or not shown. A selection: hits, their analogues and other compounds. The true share with any hit is near 4%.

SMILES | iPSC survival up | SENP1 inh | Arrestin-AP2 inh | Cardio protect | NR3A LBD binder | FAS TE block | FAS-TE conf
COC1=CC(=O)OC(c2ccccc2)C1 (centres undefined) | - | 0 | - | - | - | - | -
C[C@@H]1CCCCO[C@H](CN(C)C(=O)Nc2ccc3c(c2)OCO3)[C@H](C)CN([C@@H](C)CO)C(=O)c2cc(NS(=O)(=O)c3ccc(Cl)cc3)ccc2O1 | 0 | 0 | - | 0 | - | 59 | 0
CCOc1ccccc1NC(=O)CSC1=C(C#N)C(c2ccco2)C(C(=O)Nc2nc3ccccc3s2)=C(C)N1 (centres undefined) | 0 | 0 | 0 | 0 | 0 | 81 | 0
Cc1c(Cl)c([N+](=O)[O-])nn1CCCC(=O)Nc1cccc(Cl)c1 | 0 | 0 | 0 | 0 | 0 | 51 | 42
CCCC(C)C1c2c(c(C)c(C)oc2=O)Oc2c(C)c(C)oc(=O)c21 (centres undefined) | 0 | 0 | 0 | 0 | 0 | 59 | 56
COC(=O)c1ccc(Nc2nnc(-c3ccc(C)c(S(=O)(=O)NCC4CCCO4)c3)c3ccccc23)cc1 (centres undefined) | 0 | 0 | 0 | 0 | 0 | 67 | 0
COc1ccc([N+](=O)[O-])cc1NC(=O)N(C)Cc1ccco1 | 0 | 0 | 0 | 0 | 0 | 51 | 42
CC(C)c1ccccc1NC(=O)COC(=O)c1cc([N+](=O)[O-])ccc1N1CCOCC1 | 0 | 0 | 0 | 0 | 0 | 74 | 65
CNC(=S)NNC(=O)c1sccc1OCc1ccc(Cl)cc1Cl | 0 | 0 | 0 | 0 | 0 | 0 | -
CCOC(=O)[C@]12CCC=C1N(Cc1ccc3c(c1)OCO3)C(=O)[C@H](CC(=O)NCCC(C)C)C2 | 0 | 0 | - | - | - | 0 | -
COc1cccc(C(O)c2nc(/C=C/c3ccccc3)cs2)c1 (centres undefined) | 0 | 0 | - | 0 | - | 0 | -
CCn1c2ccccc2nc2cc3c(cc21)c(Cl)c(=O)c1ccccc13 | 0 | 0 | - | 0 | - | 0 | -
COc1ccc(-c2csc(NC(=O)c3ccccc3NS(=O)(=O)c3ccc(C)cc3)n2)cc1 | 0 | 0 | 0 | 0 | 29 | 56 | 49
COc1cc([N+](=O)[O-])cc(/C=N/NC(=O)c2cc(C)nc3ccccc23)c1O | 0 | 40 | 0 | 0 | 0 | 54 | 67
Cc1nc2ccc([N+](=O)[O-])cc2c(=O)n1Cc1ccc(F)cc1 | 0 | 0 | 0 | 0 | 0 | 71 | 75
COC(=O)/C=C1\OCc2cc(OCc3ccccc3)ccc21 | - | 0 | - | - | - | - | -
COc1cc([N+](=O)[O-])cc(/C=N/NC(=O)c2cncc(Br)c2)c1O | 0 | 0 | 0 | 0 | 0 | 59 | 71
COc1ccc(CNC(=O)/C=C/c2cc([N+](=O)[O-])ccc2OC(F)F)cc1OC | 0 | 0 | 0 | 0 | 0 | 75 | 78
Cc1cccc([C@@H]2[C@@H]3C(=O)N(Cc4ccccc4)C(=O)[C@@H]3[C@]3(CC(C)C)C(=O)N(c4cccc(F)c4)C(=O)N23)c1 | 0 | 0 | 0 | 0 | 0 | 72 | 0
CC(=O)c1cccc(NC(=O)C2Cc3c(-c4ccco4)ccnc3O2)c1 (centres undefined) | 0 | 0 | - | 0 | - | 0 | -
O=C(NC1CCCC1)C(c1ccccc1)n1c(-c2cccc3ccccc23)nc2ccccc21 (centres undefined) | - | 0 | - | - | - | - | -
COC(=O)c1cc(C(=O)OCC(=O)c2ccc3c(c2)NC(=O)CO3)cc([N+](=O)[O-])c1 | 0 | 0 | 0 | 0 | 0 | 57 | 53
c1ccc(-c2csc(Nc3ccccn3)n2)cc1 | 0 | 0 | 0 | 0 | 0 | 0 | -
COc1cc(OCc2ccccc2)c(C(=O)/C=C/c2ccc3c(c2)OCO3)c(OC)c1OC | 0 | 0 | 0 | 0 | 0 | 0 | -
CCOc1cccc(Cc2c[nH]c(=O)[nH]c2=O)c1 | 0 | 0 | - | 0 | - | 0 | -
SMILES | iPSC survival up | SENP1 inh | Arrestin-AP2 inh | Cardio protect | NR3A LBD binder | FAS TE block | FAS-TE conf
Cc1ccc(-c2cc(C(F)F)n3ncc(C(=O)Nc4c(C)nn(Cc5ccccc5Cl)c4C)c3n2)cc1 | 0 | 0 | 0 | 0 | 0 | 50 | 0
Cc1nc(N2CCOCC2)nc(Oc2ccccc2)c1[N+](=O)[O-] | 0 | 0 | 0 | 0 | 0 | 52 | 0
CCOC(=O)c1ccc2[nH]c3c(c2c1)CCCC3 | 0 | 0 | 0 | 0 | 0 | 0 | -
O=C(NCCN1CCN(c2ccccc2)CC1)c1cccn2c(=O)c3ccccc3nc12 | 0 | 0 | 0 | 0 | 0 | 0 | -
CN(C)c1ccc(/C=N/NC(=O)CNC(=O)c2ccc3c(c2)OCCO3)cc1 | 0 | 0 | 0 | 0 | 0 | 0 | -
COc1ccc(-n2cc(C(=O)Nc3cc([N+](=O)[O-])ccc3OC)c3ccccc3c2=O)cc1 | 0 | 0 | 0 | 0 | 0 | 55 | 0
CCc1nc2c(OCC(=O)C(C)(C)C)cccn2c1N(C)C(=O)C(C)C | 0 | 0 | - | 0 | - | 0 | -
N#Cc1cc2sc3nnc(-c4ccncc4)n3c2cc1C#N | 0 | 0 | 0 | 0 | 0 | 75 | 53
COc1ccc(-c2nn(-c3ccccc3)cc2C(=O)N2CCN(S(=O)(=O)c3ccccc3[N+](=O)[O-])CC2)cc1 | 0 | 0 | 0 | 0 | 0 | 78 | 0
Cc1cc(C)c(NC(=O)COC(=O)c2cc([N+](=O)[O-])ccc2N2CCOCC2)c(C)c1 | 0 | 0 | 0 | 0 | 0 | 65 | 54
Cc1cc(C)c(C#N)c(SCC(O)COc2ccc(Br)cc2)n1 (centres undefined) | 0 | 0 | 0 | 0 | 0 | 63 | 0
O=C1NC(Cc2ccccc2)c2nc3cc(F)c(F)cc3c(=O)n2-c2cc3ccccc3cc21 (centres undefined) | 0 | 0 | - | 0 | - | 86 | 0
CCOC(=O)c1ccc(NC(=O)c2ccc(OC(C)C)c(OC)c2)cc1 | 0 | 0 | 0 | 0 | 0 | 0 | -
Cc1ccc(S(=O)(=O)Nc2ccc3c(c2)C(=O)N([C@H](C)CO)C[C@H](C)[C@H](CN(C)C(=O)Nc2cccc4ccccc24)OCCCC[C@@H](C)O3)cc1 | 0 | 0 | - | 0 | - | 61 | 0
